Reference: ChEMBL document CHEMBL3774372, “Design, physico-chemical properties and biological evaluation of some new N-[(phenoxy)alkyl]- and N-{2-[2-(phenoxy)ethoxy]ethyl}aminoalkanols as anticonvulsant agents” (Bioorg Med Chem, 2016)
Active and inactive are the calls of the source.

Experiments:
Mus musculus [1] = assay: Anticonvulsant activity in ip dosed mouse assessed as protection against maximal electric shock-induced seizures; format: functional, organism-based
Procedure, shortened: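 Compound suspended in 0.5% methylcellulose and given ip to mice; screening doses 30, 100 and 300 mg/kg, read at 0.25–4 h. Protection was defined as abolition of hindlimb tonic extension.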

Rattus norvegicus [2] = assay: Neurotoxicity in rat at 30 mg/kg, ip after […] by rotarod test; format: toxicity, organism-based; details: in vivo
Rattus norvegicus [3] = assay: Neurotoxicity in rat at 30 mg/kg, ip after 1 hr by rotarod test; format: toxicity, organism-based; details: in vivo
Rattus norvegicus [4] = assay: Neurotoxicity in rat at 30 mg/kg, ip after 2 hrs by rotarod test; format: toxicity, organism-based; details: in vivo
Rattus norvegicus [5] = assay: Anticonvulsant activity in rat assessed as protection against maximal electric shock-induced seizures at 30 mg/kg, po measured after […]; format: functional, organism-based
Mus musculus [6] = assay: Neurotoxicity in mouse at 100 mg/kg, ip after 2 hrs by rotarod test; format: toxicity, organism-based; details: in vivo
Procedure, shortened: (§1)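 Mice were dosed ip with compound suspended in 0.5% methylcellulose. Rotarod: a 1 in. knurled rod turning at 6 rpm. Neurotoxicity was scored as failure to stay on the rod for at least 1 min in each of three trials. Results are given as the number of animals affected out of the number tested.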

Mus musculus [7] = assay: Anticonvulsant activity in mouse assessed as protection against 6 Hz psychomotor seizure at 100 mg/kg, ip after 2 hrs; format: functional, organism-based
Procedure, shortened: (§2)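 Suspension in 0.5% methylcellulose given ip to mice; corneal stimulation with 0.2 ms monopolar rectangular pulses at 6 Hz for 3 s from a constant current device, mice restrained then released to observation cage. Protected if normal exploratory behaviour resumed within 10 s of stimulation. Scored as protected/tested, 4 mice per group.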

Rattus norvegicus [8] = assay: Neurotoxicity in rat at 30 mg/kg, po after 2 hrs by rotarod test; format: toxicity, organism-based; details: in vivo
Rattus norvegicus [9] = assay: Anticonvulsant activity in rat assessed as protection against maximal electric shock-induced seizures at 30 mg/kg, ip measured after 4 hrs; format: functional, organism-based
Procedure, shortened: (§3)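 Rats dosed ip or orally as 0.5% methylcellulose suspension; maximal electroshock at listed time. Protection = abolition of hindlimb tonic extension; 4 rats per group, scored protected/tested.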

Mus musculus [10] = assay: Neurotoxicity in mouse at 100 mg/kg, ip after 1 hr by rotarod test; format: toxicity, organism-based; details: in vivo; procedure, shortened: as §1
Rattus norvegicus [11] = assay: Neurotoxicity in rat at 30 mg/kg, ip after 0.5 hrs by rotarod test; format: toxicity, organism-based; details: in vivo
Rattus norvegicus [12] = assay: Anticonvulsant activity in rat assessed as protection against maximal electric shock-induced seizures at 30 mg/kg, po measured after 1 hr; format: functional, organism-based; procedure, shortened: as §3
Mus musculus [13] = assay: Anticonvulsant activity in mouse assessed as protection against maximal electric shock-induced seizures at 100 mg/kg, ip measured after 4 hrs; format: functional, organism-based
Procedure, shortened: (§4)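 Mice dosed ip with suspension in 0.5% methylcellulose; maximal electroshock applied at the listed time after dosing. Protection = abolition of hindlimb tonic extension component of seizure; reported as animals protected/animals tested.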

Rattus norvegicus [14] = assay: Neurotoxicity in rat at 30 mg/kg, po after […] by rotarod test; format: toxicity, organism-based; details: in vivo
Rattus norvegicus [15] = assay: Anticonvulsant activity in rat assessed as protection against maximal electric shock-induced seizures at 30 mg/kg, ip measured after 2 hrs; format: functional, organism-based; procedure, shortened: as §3
Mus musculus [16] = assay: Neurotoxicity in mouse at 100 mg/kg, ip after 4 hrs by rotarod test; format: toxicity, organism-based; details: in vivo; procedure, shortened: as §1
Mus musculus [17] = assay: Anticonvulsant activity in mouse assessed as protection against maximal electric shock-induced seizures at 100 mg/kg, ip measured after […]; format: functional, organism-based
Rattus norvegicus [18] = assay: Neurotoxicity in rat at 30 mg/kg, ip after 4 hrs by rotarod test; format: toxicity, organism-based; details: in vivo
Rattus norvegicus [19] = assay: Anticonvulsant activity in rat assessed as protection against maximal electric shock-induced seizures at 30 mg/kg, po measured after 2 hrs; format: functional, organism-based; procedure, shortened: as §3
Rattus norvegicus [20] = assay: Neurotoxicity in rat at 30 mg/kg, po after 1 hr by rotarod test; format: toxicity, organism-based; details: in vivo
Rattus norvegicus [21] = assay: Anticonvulsant activity in rat assessed as protection against maximal electric shock-induced seizures at 30 mg/kg, po measured after 4 hrs; format: functional, organism-based; procedure, shortened: as §3
Mus musculus [22] = assay: Anticonvulsant activity in mouse assessed as protection against maximal electric shock-induced seizures at 100 mg/kg, ip measured after 0.5 hrs; format: functional, organism-based; procedure, shortened: as §4
Mus musculus [23] = assay: Anticonvulsant activity in mouse assessed as protection against 6 Hz psychomotor seizure at 100 mg/kg, ip after 4 hrs; format: functional, organism-based; procedure, shortened: as §2
Rattus norvegicus [24] = assay: Anticonvulsant activity in rat assessed as protection against maximal electric shock-induced seizures at 30 mg/kg, po measured after 0.5 hrs; format: functional, organism-based; procedure, shortened: as §3
Rattus norvegicus [25] = assay: Neurotoxicity in rat at 30 mg/kg, po after 0.5 hrs by rotarod test; format: toxicity, organism-based; details: in vivo
Rattus norvegicus [26] = assay: Neurotoxicity in rat at 30 mg/kg, po after 4 hrs by rotarod test; format: toxicity, organism-based; details: in vivo

**Q.** For `Cc1cccc(C)c1OCC(C)N` (stereo unspecified) [MEXILETINE], which EC50 (Mus musculus [1]) is on record?
**A.** Its EC50 is 20 mg/kg.

**Q.** With `Cc1cccc(OCCCN2CCC(O)CC2)c1C` as the molecule, how does the Activity (Rattus norvegicus [2]) read?
**A.** The Activity was “Non-toxic”.

**Q.** And the Activity (Rattus norvegicus [3])?
**A.** The Activity was “Non-toxic”.

**Q.** And the Activity (Rattus norvegicus [4])?
**A.** Its Activity is “Non-toxic”.

**Q.** What about the Activity (Rattus norvegicus [5]) of the same molecule?
**A.** Its Activity is “inactive”.

**Q.** What about the Activity (Mus musculus [6]) of the same molecule?
**A.** The Activity was “Non-toxic”.

**Q.** What about the Activity (Mus musculus [7]) of the same molecule?
**A.** Its Activity is “inactive”.

**Q.** What about the Activity (Rattus norvegicus [8]) of the same molecule?
**A.** The Activity was “Non-toxic”.

**Q.** And the Activity (Rattus norvegicus [9])?
**A.** Its Activity is “inactive”.

**Q.** What about the Activity (Mus musculus [10]) of the same molecule?
**A.** Its Activity is “Non-toxic”.

**Q.** And the Activity (Rattus norvegicus [11])?
**A.** The Activity was “Non-toxic”.

**Q.** What about the Activity (Rattus norvegicus [12]) of the same molecule?
**A.** The Activity was “inactive”.

**Q.** And the Activity (Mus musculus [13])?
**A.** The Activity was “inactive”.

**Q.** And the Activity (Rattus norvegicus [14])?
**A.** Its Activity is “Non-toxic”.

**Q.** What about the Activity (Rattus norvegicus [15]) of the same molecule?
**A.** The Activity was “inactive”.

**Q.** What about the Activity (Mus musculus [16]) of the same molecule?
**A.** Its Activity is “Non-toxic”.

**Q.** And the Activity (Mus musculus [17])?
**A.** The Activity was “Active”.

**Q.** And the Activity (Rattus norvegicus [18])?
**A.** The Activity was “Non-toxic”.

**Q.** What about the Activity (Rattus norvegicus [19]) of the same molecule?
**A.** The Activity was “inactive”.

**Q.** And the Activity (Rattus norvegicus [20])?
**A.** Its Activity is “Non-toxic”.

**Q.** What about the Activity (Rattus norvegicus [21]) of the same molecule?
**A.** Its Activity is “inactive”.

**Q.** And the Activity (Mus musculus [22])?
**A.** Its Activity is “Active”.

**Q.** And the Activity (Mus musculus [23])?
**A.** The Activity was “inactive”.

**Q.** And the Activity (Rattus norvegicus [24])?
**A.** Its Activity is “inactive”.

**Q.** What about the Activity (Rattus norvegicus [25]) of the same molecule?
**A.** The Activity was “Non-toxic”.

**Q.** What about the Activity (Rattus norvegicus [26]) of the same molecule?
**A.** The Activity was “Non-toxic”.
